The results in this text go back to ChEMBL document CHEMBL1135128, “Structure-Activity studies for a novel series of tricyclic dihydropyrimidines as K(ATP) channel openers (KCOs)” (Bioorg Med Chem Lett, 2002).

For orientation: EC50 means the concentration needed to bring the measured effect to its halfway point. A low value points to an effect from little substance.

The target of one assay is Sulfonylurea receptors; K-ATP channels. Description: Potassium channel opening activity determined in cultured guinea pig urinary bladder cells. It counts as functional, cell-based, Cavia porcellus. The procedure, abridged: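 Membrane potential change read as DiBAC dye fluorescence in a 96-well cell-based kinetic FLIPR assay. Fluorescence changes were compared with the response to the KCO P1075, and each compound's maximal response was expressed as % of the P1075 response.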
On to `N#Cc1cccc(C2C3=C(CCCC3=O)NC3=C2C(=O)CCC3)c1`, for which the EC50 amounted to 3800 nM.

`OC1=C2C(=Nc3c(-c4ccco4)cnn3C2c2ccc(Cl)c(Cl)c2)CCC1` (configuration not stated): the EC50 is 12000 nM.

Molecule `OC1=C2C(=Nc3ccnn3C2c2ccc(F)c(C(F)(F)F)c2)CCC1` (configuration not stated) showed a half-maximal effective concentration (EC50) of 290 nM.

Molecule `OC1=C2C(=Nc3ccnn3C2c2ccc(Cl)c(C(F)(F)F)c2)CCC1` (configuration not stated) had an EC50 of 187 nM.

For the molecule `OC1=C2C(=Nc3ccnn3C2c2cccc(Cl)c2)CCC1` (configuration not stated), the concentration for a half-maximal effect (EC50) was found to be 1100 nM.

Consider `Cc1cccc(C2C3=C(O)CCCC3=Nc3ccnn32)c1` (configuration not stated), for which the EC50 was above 10000 nM.

As for `OC1=C2C(=Nc3ccnn3C2c2ccc(F)cc2)CCC1` (configuration not stated), the EC50 worked out at 7800 nM.

`OC1=C2C(=Nc3nnnn3C2c2ccc(F)c(Br)c2)CCC1` (configuration not stated) yielded an EC50 above 10000 nM.

`OC1=C2C(=Nc3n[nH]cc3C2c2ccc(F)c(Br)c2)CCC1` (configuration not stated) registered a concentration for a half-maximal effect (EC50) above 10000 nM.

The molecule `OC1=C2C(=Nc3ncnn3C2c2ccc(F)c(Br)c2)CCC1` (configuration not stated) registered an EC50 above 10000 nM.

As to `OC1=C2C(=Nc3c(-c4cccc(F)c4)cnn3C2c2ccc(Cl)c(Cl)c2)CCC1` (configuration not stated), a half-maximal effect (EC50) was put at 3200 nM.

For the molecule `OC1=C2C(=Nc3ccnn3C2c2ccc(Br)c(F)c2)CCC1` (configuration not stated), the EC50 was 30 nM.

As to `O=[N+]([O-])c1cc(C2C3=C(O)CCCC3=Nc3ccnn32)ccc1Cl` (configuration not stated), a half-maximal response (EC50) required 310 nM.

`CC1(C)CC(=O)C2C(C1)Nc1ccnn1C2c1ccc(F)c(Br)c1` (configuration not stated): the EC50 is 9700 nM.

As for `CC(C)(C)c1cc2n(n1)C(c1ccc(F)c(Br)c1)C1=C(O)CCCC1=N2` (configuration not stated), the response was half-maximal at 12000 nM (EC50).

Regarding `O=C1CSCC2Nc3ccnn3C(c3ccc(F)c(Br)c3)C12` (configuration not stated), the EC50 was 40 nM.

Molecule `OC1=C2C(=Nc3ccnn3C2c2ccc(F)c(Br)c2)CCC1` (configuration not stated) yielded an EC50 of 30 nM.

For the molecule `CC1(C)CCC2Nc3ccnn3C(c3ccc(F)c(Br)c3)C2C1=O` (configuration not stated), the EC50 was 35 nM.

The molecule `O=S1(=O)CCCC2Nc3ccnn3C(c3ccc(F)c(Br)c3)C21` (configuration not stated) yielded an EC50 of 910 nM.

For the molecule `OC1=C2C(=Nc3ccnn3C2c2cccc(OC(F)(F)F)c2)CCC1` (configuration not stated), the EC50 was found to be 1700 nM.

As for `OC1=C2C(=Nc3ccnn3C2c2ccc(F)c(Cl)c2)CCC1` (configuration not stated), the concentration for a half-maximal effect (EC50) stood at 256 nM.

As to `N#Cc1cccc(C2C3=C(O)CCCC3=Nc3ccnn32)c1` (configuration not stated), the 50% effective concentration (EC50) is 2860 nM.

For `OC1=C2C(=Nc3c(Br)cnn3C2c2ccc(F)c(Br)c2)CCC1` (configuration not stated), the EC50 came out at 394 nM.

Take `OC1=C2C(=Nc3ccnn3C2c2cccc(Br)c2)CCC1` (configuration not stated): a half-maximal effect (EC50) was put at 550 nM.

Consider `OC1=C2C(=Nc3ccnn3C2c2ccc(Cl)c(Cl)c2)CCC1` (configuration not stated), for which the concentration giving a half-maximal response (EC50) came out at 130 nM.

Molecular target in another assay: not listed separately
Description: PEC50 for functional potassium channel opening activity in isolated bladder strips.
`OC1=C2C(=Nc3ccnn3C2c2ccc(F)c(Br)c2)CCC1` (configuration not stated) gave an EC50 of 339 nM.

On to `CC1(C)CCC2Nc3ccnn3C(c3ccc(F)c(Br)c3)C2C1=O` (configuration not stated), for which the midpoint of the response, the EC50, lay at 1000 nM.
